TAAR1 antagonist: human TAAR1 antagonism | Q96RJ0 | CHO RD-HGA16 TAAR1, Fluo-8 calcium fluorescence, antagonist | 360,000 compounds, 1.5% hits | inhibition, % at 3 µM | AID 624466;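 active means inhibition above a per-plate cutoff, the mean inhibition of test compounds on that plate plus 3 SD, cut at about 49% in these data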;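 further: 0% = DMSO plus EC80 beta-PEA response and 100% = DMSO alone without agonist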
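Test system – hTAAR1-expressing CHO RD-HGA16 cells, Gα16-coupled · Reagent – β-PEA at EC80 concentration, post-compound challenge · Compound dosing – 3 µM, single point · Timing – 140 s kinetic read after compound, 140 s after agonist · Detection – Fluo-8 intracellular calcium dye fluorescence, real-time kinetic reads · Control set – DMSO and EC80 PEA controls · Repeats – n of 1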
CHO parental Ca: counter-screen: ATP calcium response change in parental CHO cells; 330,000 compounds, 0.63% hits; parental CHO-K1, ATP-induced calcium, Fluo-8 fluorescence; AID 463079; inhibition, % at 5.6 µM;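 active means inhibition above that plate's mean sample inhibition plus 3 SD, cut at about 26% in these data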;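 further: 0% = ATP-challenged DMSO wells and 100% = DMSO wells without ATP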
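test system = CHO parental line | reagent = ATP stimulus | measured by = intracellular calcium via Fluo-8 no-wash fluorescent dye | control set = ATP and no-ATP DMSO wells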
OX1R antag-1: antagonists of human orexin 1 receptor | CHO/OX1R cells, Fluo-8 calcium fluorescence, orexin A | inhibition, % at 5 µM | 330,000 compounds, 0.43% hits;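 active means inhibition above its plate's threshold, mean inhibition of all tested compounds on the plate plus 3 SD, cut at about 37% in these data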;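 further: 0% = orexin A challenge wells and 100% = SB-334867-A antagonist wells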
Target sequence (O43613 whole entry, looked up): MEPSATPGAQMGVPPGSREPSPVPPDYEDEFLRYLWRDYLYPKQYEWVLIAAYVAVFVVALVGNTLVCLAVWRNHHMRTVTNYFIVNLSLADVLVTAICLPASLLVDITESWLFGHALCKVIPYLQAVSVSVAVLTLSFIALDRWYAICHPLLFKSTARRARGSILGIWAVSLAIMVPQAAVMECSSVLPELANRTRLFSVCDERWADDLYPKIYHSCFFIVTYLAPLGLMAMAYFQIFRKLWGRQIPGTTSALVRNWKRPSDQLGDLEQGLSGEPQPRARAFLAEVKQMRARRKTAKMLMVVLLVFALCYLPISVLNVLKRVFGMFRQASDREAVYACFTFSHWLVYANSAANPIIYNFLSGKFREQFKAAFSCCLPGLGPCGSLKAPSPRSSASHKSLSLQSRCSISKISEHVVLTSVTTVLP
GPR7 antag: blocks human GPR7 receptor signaling | 290,000 compounds, 1.1% hits | GPR7-expressing cells, fluorescence antagonist assay | inhibition, % at 4.4 µM | P48145; in the data active means inhibition above about 16%, passing the limit was not always enough;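 further: cells stimulated with the agonist NPW; 0% = agonist with vehicle and 100% = vehicle without agonist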
TAAR1 agonist: human TAAR1 agonism; CHO RD-HGA16 TAAR1, Fluo-8 calcium fluorescence; vehicle wells 0%, saturating PEA agonist 100%; Q96RJ0; activation, % at 3 µM; 360,000 compounds, 0.99% hits; AID 624467;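 active means activation above the mean activation of all test compounds in the run plus 3 SD, cut at about 38% in these data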
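Benchmarks: low control DMSO, high control PEA (EC100); System: CHO RD-HGA16 cells carrying human TAAR1 plus Gα16; Detection: Fluo-8 fluorescence, 5 s baseline then 140 s kinetic read; Schedule: 17-24 h plating, Fluo-8 75 min 37 °C, 30 min RT; Read-out basis: % activation from peak over basal fluorescence ratio, DMSO-to-PEA scaled.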
OX1R antag-2: OX1R (human) antagonism; O43613; OX1R-expressing cells, FRET antagonist read-out; inhibition, % at 6.6 µM; 330,000 compounds, 1.8% hits; in the data active means inhibition mostly above about 38%, no sharp cut-off; inactive means mostly below about 40%;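 further: 0% = agonist challenge alone and 100% = reference antagonist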
GPR7 antag cf: confirmation of human GPR7 antagonists | shares compounds with GPR7 antag | GPR7-expressing cells, calcium fluorescence antagonist mode | inhibition, % at 4.4 µM | 2,400 compounds, 52% hits | AID 1952; in the data active means inhibition above about 24%;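 further: stimulated with the GPR7 agonist NPW; 0% = agonist plus vehicle and 100% = vehicle alone without agonist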
MCHR1 antagonist: MCHR1 (human) antagonism in GPR7 counter-screen | MCHR1-expressing cells, fluorescence antagonist assay | inhibition, % at 4.4 µM | shares compounds with GPR7 antag | 2,400 compounds, 62% hits | AID 2148; in the data active means inhibition above about 22%;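 further: 0% = vehicle with agonist and 100% = vehicle without agonist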
* hit, by the source's call; nt = no result given. Compounds with a hit are over-represented: about 4.5% of the library has one in this group of screens.

SMILES	TAAR1 antagonist	CHO parental Ca	OX1R antag-1	GPR7 antag	TAAR1 agonist	OX1R antag-2	GPR7 antag cf	MCHR1 antagonist
CC(C(=O)Nc1ccc2c(c1)OCCO2)N(C)CC(=O)Nc1ccccc1Br (stereo unspecified)	8	nt	nt	nt	1	nt	nt	nt
Cc1c(NC(=O)c2cccs2)cccc1-c1nc2ccccc2s1	42	13	4	33*	26	-12	45*	64*
O=[N+]([O-])c1cccc(S(=O)(=O)NCC2CC3CCC2C3)c1 (stereo unspecified)	10	-4	-22	38*	-1	-6	-2	-9
Cc1ccc(C(=O)N2O[C@]34C=C[C@]25C[C@@H](O)CC[C@]5(C)C3CC[C@]2(C)[C@@H]([C@H](C)/C=C/[C@H](C)C(C)C)CC[C@H]24)cc1 (stereo partly specified)	-26	nt	nt	nt	3	nt	nt	nt
O=C(NC1CCCC1)c1cc(-c2cccc(Cl)c2)on1	-9	-6	-21	3	8	36	nt	nt
O=C(Cn1cnnn1)NC1CCCN(Cc2ccccc2F)C1 (stereo unspecified)	0	-1	-6	-4	0	2	nt	nt
O=C(COC(=O)/C=C/c1ccco1)NCc1ccccc1	-16	-4	-9	27*	1	13	-7	-2
O=C(CCc1ccncc1)NC1CCCc2c1cnn2-c1ccc(F)cc1F (stereo unspecified)	-8	-3	-13	-8	3	6	nt	nt
Cc1ccc(NC(=O)COc2ccc(Cl)cc2Cl)cc1S(=O)(=O)N1CCOCC1	41	nt	nt	nt	9	nt	nt	nt
COc1ccc(CN2CCC(=O)N([C@H](CO)Cc3ccccc3)CC2)cc1OC	-14	-15	-22	-2	2	19	nt	nt
CC(C)n1c(-c2ccco2)csc1=Nc1cccnc1	11	48*	36	30*	6	74*	36*	52*
O=C(CSc1nnc2c(n1)[nH]c1ccccc12)Nc1ccc(N2CCOCC2)cc1	14	-18	-16	15	-2	9	nt	nt
COc1ccc(C(=O)/C=C2\Sc3ccccc3N2C)cc1	-16	-18	-5	4	9	34	nt	nt
CCOc1ccccc1CNC(=O)c1cc2occc2n1C	17	-15	-36	24*	-1	11	16	15
NS(=O)(=O)c1cccc(NC(=O)COC(=O)CC2CC3CCC2C3)c1 (stereo unspecified)	-13	-11	-14	36*	2	-7	-6	-6
CCOC(=O)c1nn(-c2ccc(C)c(Cl)c2)c(=O)c(C#N)c1C	-4	-18	-36	-6	2	28	nt	nt
O=S(=O)(Nc1cccc(-c2cn3c(n2)SCC3)c1)c1ccccc1F	-13	-5	-10	5	1	23	nt	nt
COc1ccc(N(C)S(=O)(=O)c2cccc(C(=O)NC3CCC(C)CC3)c2)cc1 (stereo unspecified)	18	-25	-40	40*	9	6	36*	48*
Cc1cccc(OCC(O)Cn2c(=N)n(Cc3ccccc3)c3ccccc32)c1 (stereo unspecified)	-41	19	18	31*	8	-8	36*	69*
CCOC(=O)N1CCC(N(C(=O)Nc2cccc(OC)c2)C(C)CC)CC1 (stereo unspecified)	4	-6	5	32*	2	-2	19	-12
C=C1CCc2c([nH]c3ccc(OCC(C)C)cc23)C1=O	-8	nt	nt	57*	8	nt	91*	97*
CC(C)(C)OC(=O)C[C@H]1C/C=C\C[C@@H](CC(=O)N[C@H](CO)Cc2ccccc2)C(=O)N2CCC[C@H]2COC1=O	29	-6	-3	nt	14	8	nt	nt
CC(C)N(c1ccccc1)c1ccc(NC(=O)COC(=O)CCN2C(=O)c3cccc([N+](=O)[O-])c3C2=O)cc1	12	6	2	29*	1	7	74*	60*
O=C(NC1CCCCC1)C(c1ccncc1)N(Cc1ccc2c(c1)OCO2)C(=O)c1cnsn1 (stereo unspecified)	-11	-7	-11	26*	9	11	30*	9
